The record followed here is ChEMBL document CHEMBL1148614, “Synthesis and evaluation of 2-anilino-3-phenylsulfonyl-6-methylpyridines as corticotropin-releasing factor1 receptor ligands” (Bioorg Med Chem Lett, 2006).

A value given as a limit tells only on which side of the number the result lay.

For series [1], the target named is T1, Corticotropin-releasing factor receptor 1 (Rattus norvegicus, UniProt P35353).
T1 sequence (P35353 whole entry): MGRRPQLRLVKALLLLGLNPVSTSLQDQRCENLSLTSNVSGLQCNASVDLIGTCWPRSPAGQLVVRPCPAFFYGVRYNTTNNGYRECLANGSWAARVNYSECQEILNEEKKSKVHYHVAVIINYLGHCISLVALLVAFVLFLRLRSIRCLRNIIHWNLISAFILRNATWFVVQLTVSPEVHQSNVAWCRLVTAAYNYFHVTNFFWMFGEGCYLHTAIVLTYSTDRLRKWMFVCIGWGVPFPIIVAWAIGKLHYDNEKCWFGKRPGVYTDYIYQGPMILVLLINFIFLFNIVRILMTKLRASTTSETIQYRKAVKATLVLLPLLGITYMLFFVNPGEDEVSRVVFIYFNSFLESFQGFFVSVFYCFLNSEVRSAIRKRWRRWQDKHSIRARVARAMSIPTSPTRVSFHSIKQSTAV
Kind of series: Displacement of [125I]Tyr-o-CRF from CRF1 receptor in rat frontal cortex homogenates. It is filed as tissue-based. Background: In a radioligand displacement assay an active substance lowers the binding of a labelled ligand.

The nature of series [2]: Clearance in Sprague-Dawley rat at 0.5 mg/kg, iv. It is filed as ADME, organism-based. To be noted: in vivo. Also noted: dose 0.5 mg/kg, route intravenous.
For the next series, the system named is Rattus norvegicus. Kind of series: Volume of distribution in Sprague-Dawley rat at 0.5 mg/kg, iv. Also noted: dose 0.5 mg/kg, route intravenous. It is filed as ADME, organism-based. To be noted: in vivo.
A short description of series [3]: Half life in Sprague-Dawley rat at 0.5 mg/kg, iv. It is filed as ADME, organism-based. Also noted: dose 0.5 mg/kg, route intravenous. To be noted: in vivo.
The nature of series [4]: AUC in Sprague-Dawley rat at 2.0 mg/kg, po. The note with it: plasma. The format is ADME, organism-based. Also noted: dose 2 mg/kg, route oral. In outline:
(§1)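 Cassette dosing in Sprague–Dawley rats (n = 3 per route). Oral dose 2 mg/kg, with plasma sampled at 0, 0.5, 1, 2, 4, 6, 8 and 24 h. Plasma drug levels measured by LC/MS/MS.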

A short description of series [5]: Cmax in Sprague-Dawley rat at 2.0 mg/kg, po. The note with it: in vivo. The format is ADME, organism-based. On the set-up: dose 2 mg/kg, route oral. Summed up:
as §1

Series [6] is described as follows: Bioavailability in Sprague-Dawley rat at 2.0 mg/kg, po. It is filed as ADME, organism-based. The note with it: in vivo. Summed up:
as §1

A word on the Ki: it is a measure of affinity in units of concentration, obtained from inhibition or displacement. A low value points to higher affinity. `COc1cccc(S(=O)(=O)c2ccc(C)nc2Nc2c(C)cc(C)cc2C)c1` displayed a Ki in series [1] of 249 nM. That is a sub-micromolar value. Same read-out and setting: next, `Cc1cc(C)c(Nc2nc(C)ccc2S(=O)(=O)c2cccc(OCc3ccccc3)c2)c(C)c1`: 132 nM; `COc1cc(COc2ccc(S(=O)(=O)c3ccc(C)nc3Nc3c(C)cc(C)cc3C)cc2)cc(OC)c1`: 34 nM. Still for that read-out and setting: in the case of `Cc1cc(C)c(Nc2nc(C)ccc2S(=O)(=O)c2ccc(OC(F)(F)F)cc2)c(C)c1` it was 268 nM; in that of `Cc1cc(C)c(Nc2nc(C)ccc2S(=O)(=O)c2ccc(OCCCCC#N)cc2)c(C)c1`, 395 nM; in that of `Cc1cc(C)c(Nc2nc(C)ccc2S(=O)(=O)c2ccc(CO)cc2)c(C)c1`, 1080 nM. Same read-out and setting: in the case of `Cc1ccc(S(=O)(=O)c2c(C)cc(C)nc2Nc2c(C)cc(C)cc2C)cc1` it was 1780 nM; in that of `COc1ccc(S(=O)(=O)c2ccc(C)nc2Nc2c(C)cc(C)cc2C)cc1`, 198 nM; in that of `C=CCOc1ccc(S(=O)(=O)c2ccc(C)nc2Nc2c(C)cc(C)cc2C)cc1`, 119 nM. Consider `Cc1cccc(S(=O)(=O)c2c(C)cc(C)nc2Nc2c(C)cc(C)cc2C)c1`, for which the affinity in series [1], expressed as Ki, was 5170 nM. This Ki lies about 43-fold higher than the previous one. For orientation: clearance means a measure of how efficiently the substance is removed, as volume per time. In general, Vss refers to a proportionality between amount in the body and measured concentration, not a real space. Low readings indicate confinement near the circulation, high ones extensive tissue distribution. For orientation: half-life means how long it takes for the measured level to halve. Read a low half-life as fast loss. For orientation: AUC means the area under the concentration-time curve, a measure of exposure. A word on the Cmax: it is the maximum level reached in the sampled fluid or tissue. Broadly, the bioavailability is the share of a dose that reaches the circulation, judged against a reference dose that is usually intravenous. A low value points to poor availability. Compound `CCc1ccc(S(=O)(=O)c2ccc(C)nc2Nc2c(C)cc(C)cc2C)cc1` registered a Ki in series [1] of 52 nM. The compound further showed a clearance in series [2] of 86.7 mL/min/kg. The compound also registered a Vss in the series with Rattus norvegicus of 25 L/kg. For the same compound, in series [3], the half-life was 5.1 h. Moreover, the area under the curve (AUC) in series [4] came out at 0.347 µM·h. In series [5], this compound returned a Cmax of 72 nM. The compound also registered a bioavailability in series [6] of 35%. As for `Cc1cc(C)c(Nc2nc(C)ccc2S(=O)(=O)c2ccc(OCc3cccc(C#N)c3)cc2)c(C)c1`, in series [1], the inhibition constant (Ki) worked out at 75 nM. With `COc1cccc(COc2ccc(S(=O)(=O)c3ccc(C)nc3Nc3c(C)cc(C)cc3C)cc2)c1`, the inhibition constant (Ki) in series [1] was 58 nM. In the case of `Cc1cc(C)c(Nc2nc(C)ccc2S(=O)(=O)c2ccc(OCc3ccc(C#N)cc3)cc2)c(C)c1`, in series [1], the affinity corresponds to a Ki of 157 nM. `Cc1ccc(S(=O)(=O)c2ccc(C)nc2Nc2c(C)cc(C)cc2C)cc1` yielded a Ki in series [1] of 145 nM. This Ki and that of the compound before are within 1.5-fold of each other.

The compound `Cc1cc(C)c(Nc2nc(C)ccc2S(=O)(=O)Cc2ccc(Cl)cc2)c(C)c1` displayed a Ki in series [1] of 857 nM. In the case of `Cc1cc(C)c(Nc2nc(C)cc(C)c2S(=O)(=O)c2ccccc2C)c(C)c1`, the Ki in series [1] is > 10000 nM.

For `Cc1cc(C)c(Nc2nc(C)ccc2S(=O)(=O)c2ccc(OCCCC#N)cc2)c(C)c1`, the Ki in series [1] was 635 nM. With `COc1ccccc1COc1ccc(S(=O)(=O)c2ccc(C)nc2Nc2c(C)cc(C)cc2C)cc1`, the Ki in series [1] came out at 17 nM. For the same compound, the clearance in series [2] was 58.3 mL/min/kg. In the series on Rattus norvegicus, the Vss was found to be 8 L/kg. In series [3], this compound showed a half-life of 3.5 h. The compound further showed an AUC in series [4] of 0.176 µM·h. The same compound came in with a Cmax in series [5] of 48 nM. In series [6], the bioavailability worked out at 16%. With `Cc1cc(C)c(Nc2nc(C)cc(C)c2S(=O)(=O)c2ccccc2)c(C)c1`, the Ki in series [1] is > 10000 nM. As to `Cc1ccc(S(=O)(=O)c2ccc(Nc3c(C)cc(C)cc3C)nc2C)cc1`, the Ki in series [1] is > 10000 nM. Compound `Cc1cc(C)c(Nc2nc(C)ccc2S(=O)(=O)c2ccc(OCc3ccccn3)cc2)c(C)c1` showed a Ki in series [1] of 250 nM. On to `Cc1cc(C)c(Nc2nc(C)ccc2S(=O)(=O)c2ccc(OCc3ccccc3)cc2)c(C)c1`, for which, in series [1], the Ki amounted to 32 nM. Moreover, in series [2], the clearance is 78.3 mL/min/kg. In addition, the Vss in the series on Rattus norvegicus worked out at 10 L/kg. The compound further showed a half-life in series [3] of 3 h. This compound also yielded an area under the curve (AUC) in series [4] of 0.167 µM·h. In addition, the Cmax in series [5] was 42 nM. Also, the bioavailability in series [6] came to 18%.

`COC(=O)c1cccc(COc2ccc(S(=O)(=O)c3ccc(C)nc3Nc3c(C)cc(C)cc3C)cc2)c1` returned an inhibition constant (Ki) in series [1] of 49 nM.
